Each block holds one compound with its values, some of them ahead of it.
Legend:
[1] = biological target: T1, Programmed cell death protein 1/Programmed cell death 1 ligand 1 (Homo sapiens, UniProt Q9NZQ7); experiment: Inhibition of Ig-tagged PD-1 (unknown origin)/His-tagged PD-L1 (unknown origin) protein-protein interaction preincubated with PD-L1 for 15 mins followed by PD-1 addition measured after 15 mins by HTRF assay; format: protein-complex assay
[2] = Drug uptake in mouse B16-F10 cells expressing PD-L1 in xenograft model; format: ADME, cell-based; details: in vivo
[3] = biological target: T1, Programmed cell death protein 1/Programmed cell death 1 ligand 1; experiment: Inhibition of His-tagged PD-1 (unknown origin)/hFc-tagged PD-L1 (unknown origin) protein-protein interaction incubated for 15 mins by HTRF assay; format: protein-complex assay
In short: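 Small molecules were tested as 10-fold dilution series at a constant final 0.2% DMSO. IC50 came from a four-parameter variable-slope fit of normalized data, with three independent repeats.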

[4] = Drug uptake in human A-375 cells expressing PD-L1 xenografted in bilateral tumors bearing BALB/c mouse model at ~2.5 MBq measured for 120 mins by autoradiography; format: ADME, cell-based; details: in vivo, 2 h
[5] = Biodistribution in bilateral tumors bearing BALB/c mouse model assessed as ratio of drug uptake in human A-375 cells expressing PD-L1 to drug uptake in human A-375 cells at ~2.5 MBq measured for 120 mins by autoradiography; format: ADME, organism-based, Neoplasm; details: a-375, 2 h
[6] = Drug uptake in human A-375 cells xenografted in bilateral tumors bearing BALB/c mouse model at ~2.5 MBq measured for 120 mins by autoradiography; format: ADME, cell-based; details: in vivo, 2 h
[7] = biological target: Programmed cell death 1 ligand 1 (Homo sapiens) (UniProt Q9NZQ7); experiment: Inhibition of [89Zr]Zr-atezolizumab binding from human PD-L1 transfected in CHO cells assessed as radioligand activity at 200 nM preincubated for 30 mins followed by [89Zr]Zr-atezolizumab addition measured after 60 mins by Wizard2 gamma counter analysis (reference value: 8.4 %); format: cell-based; parameters: scale not given: the % may be the effect or the level left; details: time 90.0 min
Programmed cell death 1 ligand 1 (Homo sapiens), sequence (Q9NZQ7 whole entry): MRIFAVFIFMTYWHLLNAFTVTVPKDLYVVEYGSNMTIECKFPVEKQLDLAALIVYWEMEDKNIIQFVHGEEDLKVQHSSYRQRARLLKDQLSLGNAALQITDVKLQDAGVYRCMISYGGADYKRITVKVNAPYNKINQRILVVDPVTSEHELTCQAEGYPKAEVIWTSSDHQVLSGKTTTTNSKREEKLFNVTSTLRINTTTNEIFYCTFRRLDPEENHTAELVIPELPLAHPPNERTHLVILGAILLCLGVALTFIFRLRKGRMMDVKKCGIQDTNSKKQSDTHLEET

[8] = biological target: Programmed cell death 1 ligand 1 (Homo sapiens) (UniProt Q9NZQ7); experiment: Inhibition of [89Zr]Zr-atezolizumab binding from human PD-L1 transfected in CHO cells assessed as radioligand activity at 5000 nM preincubated for 30 mins followed by [89Zr]Zr-atezolizumab addition measured after 60 mins by Wizard2 gamma counter analysis (reference value: 8.4 %); format: cell-based; parameters: scale not given: the % may be the effect or the level left; details: time 90.0 min
CHO-K1 [9] = experiment: Biodistribution in CHO-K1 cells xenografted in NSG mouse co-xenografted with CHO cells expressing hPD-L1 at 31.91 +/- 3.05 MBq measured for 60 mins by micro-PET analysis; format: ADME, organism-based, Cricetulus griseus; details: chinese hamster, in vivo, 1 h
In short: (§1)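 Dynamic whole-body μPET/CT ran up to 60 min and was reconstructed by OSEM3D/MAP. Volumes of interest came from fused PET/CT, with uptake normalized to injected dose and volume as %ID/cc.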

[10] = Drug metabolism in white adipose tissue of NSG mouse xenografted with CHO-K1 cells/CHO cells expressing hPD-L1 assessed as accumulation of radiometabolite formation at 31.91 +/- 3.05 MBq measured for 60 mins by micro-PET analysis; format: ADME, tissue-based; details: in vivo, 1 h
[11] = Biodistribution in brain of NSG mouse xenografted with CHO-K1 cells/CHO cells expressing hPD-L1 at 31.91 +/- 3.05 MBq measured for 60 mins by micro-PET analysis; format: ADME, organism-based; details: in vivo, 1 h; in short: as §1
[12] = Drug metabolism in brain of NSG mouse xenografted with CHO-K1 cells/CHO cells expressing hPD-L1 assessed as accumulation of radiometabolite formation at 31.91 +/- 3.05 MBq measured for 60 mins by micro-PET analysis; format: ADME, tissue-based; details: in vivo, 1 h
CHO [13] = experiment: Biodistribution in CHO cells expressing hPD-L1 xenografted in NSG mouse co-xenografted with CHO-K1 cells at 31.91 +/- 3.05 MBq measured for 30 to 70 mins by Wizard2 gamma counter analysis; format: ADME, organism-based, Cricetulus griseus; details: chinese hamster, in vivo, time 30-70 min
In short: (§2)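 Male NSG mice, 8–10 weeks old, carried subcutaneous CHO-K1 and CHO-hPD-L1 xenografts on opposite flanks (1.5 × 10^6 cells each in PBS/matrigel 1:1). Eleven days after inoculation, radiotracer was injected into the lateral tail vein under isoflurane. Organs were collected at 30, 40 and 70 min, wet-weighed and gamma-counted for 30 s. Counts were background- and decay-corrected to injection, expressed as %ID/g.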

[14] = Biodistribution in kidney of NSG mouse xenografted with CHO-K1 cells/CHO cells expressing hPD-L1 at 31.91 +/- 3.05 MBq measured for 30 to 70 mins by Wizard2 gamma counter analysis; format: ADME, organism-based; details: in vivo, time 30-70 min; in short: as §2
[15] = Biodistribution in intestine of NSG mouse xenografted with CHO-K1 cells/CHO cells expressing hPD-L1 at 31.91 +/- 3.05 MBq measured for 60 mins by micro-PET analysis; format: ADME, organism-based; details: in vivo, 1 h; in short: as §1
[16] = Stability in human plasma assessed as compound remaining measured for 60 mins by HPLC analysis; format: ADME, cell-free; details: read-out: Stability
In short: (§3)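 Formulated radiotracer (25 μL) was incubated in 1250 μL pooled mouse or human plasma at 37 °C. At 0, 15, 30 and 60 min, aliquots were quenched with equal-volume MeCN and centrifuged (4 min, 4 °C, 21,380g). Intact tracer (%) was measured by reversed-phase radio-HPLC.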

[17] = Biodistribution in white adipose tissue of NSG mouse xenografted with CHO-K1 cells/CHO cells expressing hPD-L1 at 31.91 +/- 3.05 MBq measured for 60 mins by micro-PET analysis; format: ADME, organism-based; details: in vivo, 1 h; in short: as §1
CHO [18] = experiment: Biodistribution in CHO cells expressing hPD-L1 xenografted in NSG mouse co-xenografted with CHO-K1 cells at 31.91 +/- 3.05 MBq measured for 60 mins by micro-PET analysis; format: ADME, organism-based, Cricetulus griseus; details: chinese hamster, in vivo, 1 h; in short: as §1
[19] = Biodistribution in liver of NSG mouse xenografted with CHO-K1 cells/CHO cells expressing hPD-L1 at 31.91 +/- 3.05 MBq measured for 30 to 70 mins by Wizard2 gamma counter analysis; format: ADME, organism-based; details: in vivo, time 30-70 min; in short: as §2
[20] = Biodistribution in gall bladder of NSG mouse xenografted with CHO-K1 cells/CHO cells expressing hPD-L1 at 31.91 +/- 3.05 MBq measured for 60 mins by micro-PET analysis; format: ADME, organism-based; details: in vivo, 1 h; in short: as §1
CHO-K1 [21] = experiment: Biodistribution in CHO-K1 cells xenografted in NSG mouse co-xenografted with CHO cells expressing hPD-L1 at 31.91 +/- 3.05 MBq measured for 30 to 70 mins by Wizard2 gamma counter analysis; format: ADME, organism-based, Cricetulus griseus; details: chinese hamster, in vivo, time 30-70 min; in short: as §2
[22] = Stability in mouse plasma assessed as compound remaining measured for 60 mins by HPLC analysis; format: ADME, cell-free; details: read-out: Stability; in short: as §3
[23] = Biodistribution in liver of NSG mouse xenografted with CHO-K1 cells/CHO cells expressing hPD-L1 at 31.91 +/- 3.05 MBq measured for 60 mins by micro-PET analysis; format: ADME, organism-based; details: in vivo, 1 h; in short: as §1
[24] = Biodistribution in lung of NSG mouse xenografted with CHO-K1 cells/CHO cells expressing hPD-L1 at 31.91 +/- 3.05 MBq measured for 30 to 70 mins by Wizard2 gamma counter analysis; format: ADME, organism-based; details: in vivo, time 30-70 min; in short: as §2
[25] = Biodistribution in kidney of NSG mouse xenografted with CHO-K1 cells/CHO cells expressing hPD-L1 at 31.91 +/- 3.05 MBq measured for 60 mins by micro-PET analysis; format: ADME, organism-based; details: in vivo, 1 h; in short: as §1
[26] = Drug uptake in human A-375 cells xenografted in bilateral tumors bearing BALB/c mouse model at ~7.4 MBq measured for 50 mins by micro-PET imaging analysis; format: ADME, cell-based; details: in vivo
[27] = Drug uptake in human A-375 cells expressing PD-L1 xenografted in bilateral tumors bearing BALB/c mouse model at ~7.4 MBq measured for 50 mins by micro-PET imaging analysis; format: ADME, cell-based; details: in vivo
[28] = Biodistribution in bilateral tumors bearing BALB/c mouse model assessed as ratio of drug uptake in human A-375 cells expressing PD-L1 to drug uptake in human A-375 cells at ~7.4 MBq measured for 50 mins by micro-PET imaging analysis; format: ADME, organism-based, Neoplasm; details: a-375, 50 min

T1 sequence (Q15116 whole entry): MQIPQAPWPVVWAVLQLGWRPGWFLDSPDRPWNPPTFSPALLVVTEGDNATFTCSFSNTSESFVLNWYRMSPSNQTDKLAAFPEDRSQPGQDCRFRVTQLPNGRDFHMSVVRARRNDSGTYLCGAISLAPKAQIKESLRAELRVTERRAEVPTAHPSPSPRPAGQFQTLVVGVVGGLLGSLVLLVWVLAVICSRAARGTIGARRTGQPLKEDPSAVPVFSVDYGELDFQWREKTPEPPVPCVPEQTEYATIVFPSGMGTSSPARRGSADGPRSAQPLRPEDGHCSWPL
T1 sequence (Q9NZQ7 whole entry): as the sequence (Q9NZQ7 whole entry) above

SMILES: COc1cc(OCc2cccc(-c3ccc4c(c3)OCCO4)c2C)cc(OC)c1CNCCNC(C)=O
- IC50 [1]: 6 nM

SMILES: Cc1c(COc2cc(OCc3cccc(OS(=O)(=O)[18F])c3)c(CNC(CO)(CO)CO)cc2Cl)cccc1-c1ccc2c(c1)OCCO2
- Drug uptake [2]: 3.33 %ID/ml

SMILES: N#Cc1cc(COc2cc(OCc3cccc(-c4ccc5c(c4)OCCO5)c3Br)c(Cl)cc2CN2CCCC[C@H]2C(=O)O)ccn1
- IC50 [3]: 0.001 nM

SMILES: N#Cc1cncc(COc2cc(OCc3cccc(-c4ccccc4)c3Br)c(Cl)cc2CN2CCCC[C@H]2C(=O)O)c1
- IC50 [3]: 0.01 nM

- Drug uptake [4]: 3.98 % ID/g
- Ratio [5]: 2.9
- Drug uptake [6]: 1.38 % ID/g
SMILES: Cc1c(COc2cc(OCc3cccc(C#N)c3)c(CNCCNC(=O)CO/N=C/[C@H]([18F])[C@@H](O)[C@H](O)[C@H](O)CO)cc2Cl)cccc1-c1ccc2c(c1)OCCO2

SMILES: CCOc1cccc(-c2cccc(COc3cc(OC)c(CNCCNC(C)=O)c(OC)c3)c2C)c1
- IC50 [1]: 110 nM

SMILES: CCOC(=O)/C(C#N)=C/c1cccc(C#N)c1
- Activity [7]: 0%

SMILES: Cc1cc(CN2CCCCC2C(=O)O)ccc1OCc1cccc(-c2ccccc2)c1C (configuration not stated)
- IC50 [1]: 6 nM

SMILES: Cc1c(COc2cc(OCc3ccnc(C#N)c3)c(CN(C)CCO)cc2Cl)cccc1-c1ccc2c(c1)OCCO2
- Activity [8]: 4.7%

- Drug uptake (CHO-K1 [9]): < 1.2 %ID/cc
- Drug metabolism [10]: Metabolite_Notdetected
- Drug uptake [11]: < 1.2 %ID/cc
- Drug metabolism [12]: Metabolite_Notdetected
- Drug uptake (CHO [13]): < 1.5 % ID/g
- Drug uptake [14]: Active
- Drug uptake [15]: Active
- remaining at 1 h [16]: > 99%
- Drug uptake [17]: < 1.2 %ID/cc
- Drug uptake (CHO [18]): < 1.2 %ID/cc
- Drug uptake [19]: Active
- Drug uptake [20]: Active
- Drug uptake (CHO-K1 [21]): < 1.5 % ID/g
- remaining at 1 h [22]: > 99%
- Drug uptake [23]: Active
- Drug uptake [24]: Active
- Drug uptake [25]: Active
SMILES: Cc1c(COc2cc(OCc3ccnc(C#N)c3)c(CN([11CH3])CCO)cc2Cl)cccc1-c1ccc2c(c1)OCCO2

- Drug uptake [26]: 1.19 %ID/ml
- Drug uptake [27]: 3.53 %ID/ml
- Ratio [28]: 3
SMILES: Cc1c(COc2cc(OCc3cccc(C#N)c3)c(CN3CCN(CCOCCOCCOCC[18F])CC3)cc2Cl)cccc1-c1ccc2c(c1)OCCO2

SMILES: Cc1c(COc2cc(OCc3ccnc(C#N)c3)c(CN(C)[C@H](CO)C(=O)O)cc2Cl)cccc1-c1ccc2c(c1)OCCO2
- Activity [8]: 4.2%
